Results published in ChEMBL document CHEMBL1147057, “Virstatin inhibits dimerization of the transcriptional activator ToxT” (Proc Natl Acad Sci U S A, 2007).
Activity calls are given as the source filed them. No cut-off for these calls is given here.

Tests used:
[1] = target: T1, TCP pilus virulence regulatory protein (Vibrio cholerae serotype O1 (strain ATCC 39541 / Classical Ogawa 395 /O395)) (UniProt A5F384); test: Inhibition of maltose binding protein-fused Vibrio cholerae ToxT monomer by gel filtration method
T1 sequence (whole entry): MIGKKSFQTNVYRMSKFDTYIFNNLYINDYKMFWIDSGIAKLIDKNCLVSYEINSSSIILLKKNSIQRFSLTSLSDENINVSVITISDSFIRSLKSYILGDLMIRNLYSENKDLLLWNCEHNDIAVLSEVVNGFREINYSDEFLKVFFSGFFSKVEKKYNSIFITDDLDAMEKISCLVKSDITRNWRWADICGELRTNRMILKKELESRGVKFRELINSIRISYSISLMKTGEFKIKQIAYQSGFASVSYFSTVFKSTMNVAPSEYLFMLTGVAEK

[2] = target: T1, TCP pilus virulence regulatory protein (Vibrio cholerae serotype O1 (strain ATCC 39541 / Classical Ogawa 395 /O395)); test: Inhibition of Vibrio cholerae wild type ToxT-mediated transcription of ctx promoter at 50 uM
[3] = target: T1, TCP pilus virulence regulatory protein (Vibrio cholerae serotype O1 (strain ATCC 39541 / Classical Ogawa 395 /O395)); test: Inhibition of ToxT-mediated transcriptional activation of acfA promoter in Vibrio cholerae O395deltalacZ assessed as beta-galactosidase expression at 100 uM relative to control; parameters: scale not given: the % may be the effect or the level left
[4] = target: T1, TCP pilus virulence regulatory protein (Vibrio cholerae serotype O1 (strain ATCC 39541 / Classical Ogawa 395 /O395)); test: Inhibition of ToxT-mediated transcriptional activation of tcpI promoter in Vibrio cholerae O395deltalacZ assessed as beta-galactosidase expression at 100 uM relative to control; parameters: scale not given: the % may be the effect or the level left
[5] = target: T1, TCP pilus virulence regulatory protein (Vibrio cholerae serotype O1 (strain ATCC 39541 / Classical Ogawa 395 /O395)); test: Inhibition of Vibrio cholerae wild type ToxT N-terminal domain dimerization expressed in Escherichia coli assessed as beta-galatosidase reporter gene expression at 50 uM by bacterial two-hybrid system
Method in brief: (§1)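 Bacterial two-hybrid: identical toxT N-terminal segments fused to Zif (pACTrAp-Zif) and ω (pBRGpω) and co-transformed into E. coli KDZif1ZΔtolC. Cultures grown overnight with or without 10 μM IPTG and virstatin (10–50 μM), then subcultured into the same conditions. lacZ reporter activity measured by β-galactosidase assay in triplicate; a representative experiment is reported.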

[6] = target: T1, TCP pilus virulence regulatory protein (Vibrio cholerae serotype O1 (strain ATCC 39541 / Classical Ogawa 395 /O395)); test: Inhibition of Vibrio cholerae wild type ToxT N-terminal domain dimerization expressed in Escherichia coli assessed as beta-galatosidase reporter gene expression at 20 uM by bacterial two-hybrid system; method in brief: as §1
[7] = target: T1, TCP pilus virulence regulatory protein (Vibrio cholerae serotype O1 (strain ATCC 39541 / Classical Ogawa 395 /O395)); test: Inhibition of ToxT-mediated transcriptional activation of acfD promoter in Vibrio cholerae O395deltalacZ assessed as beta-galactosidase expression at 100 uM relative to control; parameters: scale not given: the % may be the effect or the level left
[8] = target: T1, TCP pilus virulence regulatory protein (Vibrio cholerae serotype O1 (strain ATCC 39541 / Classical Ogawa 395 /O395)); test: Inhibition of ToxT-mediated transcriptional activation of ctxAB promoter in Vibrio cholerae O395deltalacZ assessed as beta-galactosidase expression at 100 uM relative to control; parameters: scale not given: the % may be the effect or the level left
Vibrio cholerae [9] = test: Inhibition of maltose binding protein-fused Vibrio cholerae ToxT L113P mutant monomer by gel filtration method
[10] = target: T1, TCP pilus virulence regulatory protein (Vibrio cholerae serotype O1 (strain ATCC 39541 / Classical Ogawa 395 /O395)); test: Inhibition of ToxT-mediated transcriptional activation of aldA promoter in Vibrio cholerae O395deltalacZ assessed as beta-galactosidase expression at 100 uM relative to control; parameters: scale not given: the % may be the effect or the level left
[11] = target: T1, TCP pilus virulence regulatory protein (Vibrio cholerae serotype O1 (strain ATCC 39541 / Classical Ogawa 395 /O395)); test: Inhibition of ToxT-mediated transcriptional activation of tcpA promoter in Vibrio cholerae O395deltalacZ assessed as beta-galactosidase expression at 100 uM relative to control; parameters: scale not given: the % may be the effect or the level left
Vibrio cholerae [12] = test: Inhibition of Vibrio cholerae ToxT L113P mutant N-terminal domain dimerization expressed in Escherichia coli assessed as beta-galatosidase reporter gene expression at 10 uM by bacterial two-hybrid system; method in brief: as §1
[13] = target: T1, TCP pilus virulence regulatory protein (Vibrio cholerae serotype O1 (strain ATCC 39541 / Classical Ogawa 395 /O395)); test: Inhibition of Vibrio cholerae wild type ToxT N-terminal domain dimerization expressed in Escherichia coli assessed as beta-galatosidase reporter gene expression at 35 uM by bacterial two-hybrid system; method in brief: as §1
[14] = target: T1, TCP pilus virulence regulatory protein (Vibrio cholerae serotype O1 (strain ATCC 39541 / Classical Ogawa 395 /O395)); test: Inhibition of ToxT-mediated transcriptional activation of tagA promoter in Vibrio cholerae O395deltalacZ assessed as beta-galactosidase expression at 100 uM relative to control; parameters: scale not given: the % may be the effect or the level left
[15] = target: T1, TCP pilus virulence regulatory protein (Vibrio cholerae serotype O1 (strain ATCC 39541 / Classical Ogawa 395 /O395)); test: Inhibition of Vibrio cholerae wild type ToxT N-terminal domain dimerization expressed in Escherichia coli assessed as beta-galatosidase reporter gene expression at 10 uM by bacterial two-hybrid system; method in brief: as §1

O=C(O)CCCN1C(=O)c2cccc3cccc(c23)C1=O
Activity [1]: Active
Activity [2]: Active
Activity [3]: 15%
Activity [4]: 15%
Activity [5]: Active
Activity [6]: Active
Activity [7]: 3%
Activity [8]: 3%
Activity (Vibrio cholerae [9]): inactive
Activity [10]: 15%
Activity [11]: 3%
Activity (Vibrio cholerae [12]): inactive
Activity [13]: Active
Activity [14]: 3%
Activity [15]: Active

COC(=O)CCCN1C(=O)c2cccc3cccc(c23)C1=O
Activity [2]: Active

O=C(O)CCN1C(=O)c2cccc3cccc(c23)C1=O
Activity [2]: Active

O=C(O)CN1C(=O)c2cccc3cccc(c23)C1=O
Activity [2]: Active

O=C(O)C1CCCC(N2C(=O)c3cccc4cccc(c34)C2=O)C1 (centres undefined)
Activity [2]: Active
